# M1 ag parental = nonselective activator or artifact in parental CHO-K1 cells; 360,000 tested, 0.48% active; activation, % at 3 µM; Fluo-8 calcium fluorescence; scaled to maximal ATP response, vehicle zero; in the data active = activation above about 15%;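 note: untransfected CHO-K1 host cells lacking M1 receptor as counterscreen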
# CHO-K1 Ca antag = M1 antagonist counterscreen hit in parental CHO-K1 cells | ATP-induced calcium, Fluo-8 fluorescence | inhibition, % at 3 µM | 360,000 tested, 0.6% active;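 active = inhibition above a per-plate cutoff, the plate's mean sample inhibition plus 3 SD, cut at about 24% in these data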
# OX1R antag-1 = blocks the human orexin 1 receptor; O43613; OX1R-expressing cells, FRET antagonist read-out; inhibition, % at 6.6 µM; 330,000 tested, 1.8% active; AID 485270; in the data active = inhibition mostly above about 38%, no sharp cut-off; inactive = mostly below about 40%
# Target sequence (O43613 whole entry, looked up): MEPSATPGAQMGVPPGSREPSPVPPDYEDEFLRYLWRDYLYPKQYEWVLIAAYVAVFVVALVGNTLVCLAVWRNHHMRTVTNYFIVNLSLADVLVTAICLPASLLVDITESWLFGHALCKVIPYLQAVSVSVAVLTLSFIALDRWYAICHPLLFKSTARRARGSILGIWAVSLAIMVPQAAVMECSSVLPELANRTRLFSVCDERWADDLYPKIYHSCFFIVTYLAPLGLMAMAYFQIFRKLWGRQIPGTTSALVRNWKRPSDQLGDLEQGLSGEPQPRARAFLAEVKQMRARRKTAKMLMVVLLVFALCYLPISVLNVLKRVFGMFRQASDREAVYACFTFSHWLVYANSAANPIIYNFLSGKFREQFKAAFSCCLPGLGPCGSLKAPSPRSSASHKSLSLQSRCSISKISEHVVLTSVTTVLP
# OX1R antag-2 = antagonists of human orexin 1 receptor; O43613; CHO/OX1R cells, Fluo-8 calcium fluorescence, orexin A; inhibition, % at 5 µM; 330,000 tested, 0.43% active; AID 434989;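 active = inhibition above its plate's threshold, mean inhibition of all tested compounds on the plate plus 3 SD, cut at about 37% in these data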
# CHO parental Ca = signal in parental CHO cells, OX1R antagonist counter-screen. parental CHO-K1, ATP-induced calcium, Fluo-8 fluorescence. inhibition, % at 5.6 µM. 330,000 tested, 0.63% active. AID 463079;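 active = inhibition above that plate's mean sample inhibition plus 3 SD, cut at about 26% in these data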
#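 material = parental CHO cells | also added = ATP as calcium-mobilizing challenge | dosing = single point at 5.6 µM | detection = intracellular calcium via Fluo-8 no-wash fluorescent dye | read-out = % inhibition | benchmarks = low control ATP plus DMSO, high control DMSO only | repeats = one well per compound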
# M1 PAM parental = nonselective activator or artifact in parental CHO-K1 calcium assay. 360,000 tested, 0.02% active. ATP EC20, Fluo-8 calcium fluorescence; 0% at ATP EC20, 100% at ATP max. activation, % at 3 µM;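 active = activation above the run cutoff, the mean activation of all test compounds plus 3 SD, cut at about 40% in these data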;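 note: peak over basal fluorescence ratio in a 140 s read after ATP addition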
# OX1R Fluo8 conf = confirmation of human orexin 1 receptor antagonists | 1,100 tested, 38% active | inhibition, % at 5 µM | shares compounds with OX1R antag-2 | CHO/OX1R cells, orexin A calcium Fluo-8 fluorescence; in the data active = inhibition above about 29%
# CHO Ca counter = counter-screen: parental CHO calcium response change, triplicate; shares compounds with OX1R antag-2; parental CHO-K1, ATP-induced calcium, Fluo-8 fluorescence; inhibition, % at 5.6 µM; 1,100 tested, 9.3% active; AID 492965;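 active = inhibition above a per-plate limit, the mean inhibition of that plate's test compounds plus 3 SD, cut at about 25% in these data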
# OX1R HTRF conf = OX1R (human) antagonism, HTRF confirmed. OX1R-expressing cells, HTRF antagonist assay. 1,800 tested, 49% active. shares compounds with OX1R antag-1. AID 492964. inhibition, % at 6.6 µM; in the data active = inhibition above about 55%;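 note: CHO cells expressing OX1R stimulated with orexin A at about EC80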
# CHO-K1 HTRF cnt = signal in parental CHO-K1 cells, OX1R antagonist counter-screen; shares compounds with OX1R antag-1; HTRF counterscreen; inhibition, % at 6.6 µM; 1,800 tested, 48% active; AID 493232; in the data active = inhibition above about 17%
# A number is an active result; - = inactive; . = no result shown. Most compounds without a hit are left out; they make up all but 2.9% or so of the library.
SMILES,M1 ag parental,CHO-K1 Ca antag,OX1R antag-1,OX1R antag-2,CHO parental Ca,M1 PAM parental,others
CN(C)C(=O)Oc1ccc([N+](=O)[O-])cc1,-,-,-,-,-,-,
O=S(=O)(c1ccccc1)N1CC1c1ccccc1 (centres undefined),-,-,-,-,-,-,
O=C1CN=C(c2ccc[nH]2)c2cc(Cl)ccc2N1,-,-,-,-,-,-,
Clc1ccc(C[n+]2c(-c3ccccc3)cc(-c3ccccc3)cc2-c2ccccc2)cc1,-,-,-,63,63,-,
O=[N+]([O-])c1ccc(NC2CCCC2)c2ccncc12,-,-,-,-,-,-,
CC(C)CCn1c(N)c(C(=O)OCC2CCCO2)c2nc3ccccc3nc21 (centres undefined),-,-,-,-,-,-,
COc1ccc(-n2nnnc2C(CCc2ccccc2)N2CCC(n3c(=O)[nH]c4ccccc43)CC2)cc1 (centres undefined),-,-,.,.,.,-,
O=C1NS(=O)c2cc([N+](=O)[O-])cc([N+](=O)[O-])c21 (centres undefined),-,-,67,-,-,-,
Cn1cc(C(=O)OCC(=O)NC2CCCC2)c2ccccc21,-,-,-,-,-,-,
Cc1cccc(N=C2c3cc([N+](=O)[O-])ccc3-c3c2cc([N+](=O)[O-])cc3[N+](=O)[O-])c1,-,-,.,.,.,-,
CC(=O)N1CN2CN(C(C)=O)CC(C(=O)c3ccccc3)(C2)C1,-,-,-,-,-,-,
CN1CC(C(=O)c2cccs2)C(c2ccc(Cl)cc2)C1 (centres undefined),21,-,-,-,-,-,
O=P(O)(O)Oc1ccccc1P(=O)(c1ccccc1)c1ccccc1,-,-,-,-,-,-,
OC(CC#CCN1CCCCCC1)(c1ccccc1)C1CCCC1 (centres undefined),17,-,-,-,-,-,
S=C(NCCc1ccccc1)N1Cc2cc(Br)ccc2-n2nncc2C1,-,27,.,.,.,-,
CC=C(C)C1(CCC)C(=O)NC(=S)NC1=O,-,-,.,.,.,-,
O=[N+]([O-])c1cc(F)c(N2CCCCCC2)cc1N1CCNCC1,-,-,-,-,-,-,
Cc1ccc(OCC(=O)N2CCN(Cc3ccc4c(c3)OCO4)CC2)cc1,-,30,-,-,-,-,
CN(C)CC#CCC(O)(c1ccccc1)C1CCCC1 (centres undefined),-,25,-,-,-,-,
C[C@H]1CCC/C=C/[C@@H]2C[C@H](O)C[C@H]2[C@H](O)/C=C/C(=O)O1,-,-,-,-,-,-,
O=C1NCN(c2ccccc2)C12CCN(C(c1cc3ccccc3o1)c1nnnn1C1CCCCC1)CC2 (centres undefined),-,-,.,.,.,-,
CC(=O)N1CN2CN(C(C)=O)CC(C(=O)c3ccc([N+](=O)[O-])cc3)(C2)C1,-,-,93,-,-,-,OX1R HTRF conf=58;CHO-K1 HTRF cnt=52
Nc1nc(N)c2cnnn2n1,-,-,.,.,.,-,
Fc1ccc(C[n+]2c(-c3ccccc3)cc(-c3ccccc3)cc2-c2ccccc2)cc1,.,.,-,-,-,.,
CC(=O)Nc1ccc([As](=O)(O)c2ccc([N+](=O)[O-])cc2)cc1,-,-,67,-,-,-,
SMILES,M1 ag parental,CHO-K1 Ca antag,OX1R antag-1,OX1R antag-2,CHO parental Ca,M1 PAM parental,others
O=c1[nH]c(=O)n(-c2ccccc2)c(O)c1/C=C/C=Nc1ccccc1,-,-,-,-,-,-,
COc1ccc(-n2c(O)c(/C=C/C=Nc3ccccc3)c(=O)[nH]c2=O)cc1,23,-,-,45,-,-,OX1R Fluo8 conf=-;CHO Ca counter=32
Fc1ccc(CCNCc2ccc(Br)cc2)cc1,-,-,-,-,-,41,
CC(=O)c1cn(Cc2ccccc2C#N)c2ccccc12,17,28,-,-,-,-,
CCOC(=O)C1(CCc2ccccc2)CCN(CC(O)CO)CC1 (centres undefined),-,-,-,-,-,-,
C/C(=N\NC(=S)Nc1ccccc1)c1c(O)n(C)c(=O)n(C)c1=O,22,-,-,-,-,-,
COC(=O)C1=C(c2ccc(F)cc2OCc2ccccc2)C[C@@H]2CC[C@H]1N2C(=O)NCCOc1ccccc1Cl,-,-,-,56,-,-,OX1R Fluo8 conf=-;CHO Ca counter=-
CC1(C(O)(C#CCN2CCCCC2)c2ccccc2)CCCC1 (centres undefined),-,-,-,-,-,-,
CN1CCN(c2ccc([N+](=O)[O-])c3cccnc23)CC1,-,-,128,-,-,-,OX1R HTRF conf=-;CHO-K1 HTRF cnt=64
Fc1ccc(CNCCc2ccccc2F)cc1,-,-,-,-,-,-,
O=C1COc2ccc(C(=O)COC(=O)Cc3ccccc3)cc2N1,-,-,-,-,-,-,
NC(=O)c1cc(N2CC2)c([N+](=O)[O-])cc1[N+](=O)[O-],-,-,74,-,-,-,
CCCCn1c(N)c(C(=O)OCC2CCCO2)c2nc3ccccc3nc21 (centres undefined),-,-,100,78,-,-,OX1R Fluo8 conf=-;CHO Ca counter=-;OX1R HTRF conf=-;CHO-K1 HTRF cnt=-
C#CC1(O)CCC2C3CCC4=CC(=O)CCC4=C3C=CC21C (centres undefined),16,-,.,.,.,-,
O=[N+]([O-])c1ccc(N2CCCC2)c2ccncc12,-,-,87,-,-,-,OX1R HTRF conf=-;CHO-K1 HTRF cnt=69
Cc1ccc(-n2c(/C=C/c3ccc4c(c3)OCO4)nc3ccccc3c2=O)cc1,.,.,-,-,-,.,
Cc1ccc(OC(=O)N(C)C[C@H]2OCc3cnnn3CCCC(=O)N([C@@H](C)CO)C[C@H]2C)cc1,-,-,.,.,.,-,
CN(C)P1(N(C)C)=Nc2c(c(N)nn2C)C(c2ccccc2)=N1,-,-,-,89,-,-,OX1R Fluo8 conf=-;CHO Ca counter=-
CN(C(=O)COC(=O)c1cn(C)c2ccccc12)C1CCCCC1,-,-,38,-,-,-,
COc1ccc(OCC(=O)N2CCN(Cc3ccc4c(c3)OCO4)CC2)cc1,-,-,-,-,-,-,
S=C(NCCc1ccccc1)N1Cc2ccc(Br)cc2-n2nncc2C1,-,-,.,.,.,-,
O=C(Nc1nc(-c2ccccc2)c(-c2ccccc2)s1)c1ccc(S(=O)(=O)N(CCCl)CCCl)cc1,-,-,-,-,-,-,
Cc1ccc(C)c(NP(=O)(Oc2ccccc2)Oc2ccccc2)c1,-,-,42,81,-,-,OX1R Fluo8 conf=-;CHO Ca counter=-;OX1R HTRF conf=58;CHO-K1 HTRF cnt=-
